Results as given in ChEMBL document CHEMBL1629499, “Synthesis, crystal structure and biological evaluation of novel 2-(5-(hydroxymethyl)-3-phenyl-1H-pyrazol-1-yl)-1-phenylethanol derivatives” (Eur J Med Chem, 2010).
Calls of active or inactive are those of the source. No cut-off for these calls is given here.

Assays:
Format in all cases: functional, cell-based
[1] = system: A549; test: Induction of apoptosis in human A549 cells assessed as morphological changes at 60 uM after 48 hrs by Hoechst 33258 staining-based fluorescence microscopy
In short: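 A549 cells exposed 48 h, stained with Hoechst 33258 and examined by fluorescence microscopy for chromatin condensation and nuclear DNA fragmentation.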

[2] = system: A549; test: Anticancer activity against human A549 cells assessed as upregulation of LC3-2 expression at 60 uM after 48 hrs by Western blot analysis
In short: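 After 48 h treatment, A549 cells washed in ice-cold PBS and lysed in 0.5% SDS buffer (25 mM Tris-HCl pH 7.5, EDTA, NaCl, PMSF, protease inhibitors). Protein measured by Bradford. Equal protein run on 15% SDS-PAGE, transferred to PVDF, probed overnight at 4 °C with primary antibody, β-actin as loading control. HRP secondary, chemiluminescent detection on film, bands quantified by densitometry.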

[3] = system: A549; test: Induction of necrosis in human A549 cells assessed as LDH release at 60 uM after 48 hrs
In short: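 LDH activity measured in culture medium of A549 cells after 48 h exposure and compared with control cells.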

[4] = system: A549; test: Anticancer activity against human A549 cells assessed as cell viability at 60 uM after 48 hrs by phase contrast microscopy
In short: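 A549 lung cancer cells grown in RPMI 1640 with 10% bovine calf serum and 80 U/ml gentamicin at 37 °C, 5% CO2, seeded at 6250/cm². After 48 h exposure, cells inspected by phase contrast microscopy for morphology and cell number.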

[5] = system: A549; test: Cell cycle arrest in human A549 cells assessed as accumulation in G1 phase at 60 uM after 48 hrs using propidium iodide staining by flow cytometry (reference value: 22%)

SMILES | Activity [1] | Activity [2] | Activity [3] | Activity [4] | Activity [5]
OCc1cc(-c2ccc(Cl)cc2)nn1CC(O)c1ccc(Cl)cc1 (stereo unspecified) | inactive | Active | inactive |  | 
COc1ccc(C(O)Cn2nc(-c3ccccc3)cc2CO)cc1 (stereo unspecified) |  |  |  | inactive | 
OCc1cc(-c2ccccc2)nn1CC(O)c1ccc(Cl)cc1 (stereo unspecified) | inactive | Active | inactive |  | 
COc1ccc(-c2cc(CO)n(CC(O)c3ccccc3)n2)cc1 (stereo unspecified) |  |  |  | inactive | 
OCc1cc(-c2ccc(Cl)cc2)nn1CC(O)c1ccccc1 (stereo unspecified) |  |  |  | inactive | 
COc1ccc(C(O)Cn2nc(-c3ccc(Cl)cc3)cc2CO)cc1 (stereo unspecified) |  |  |  | inactive | 
COc1ccc(-c2cc(CO)n(CC(O)c3ccc(Cl)cc3)n2)cc1 (stereo unspecified) | inactive | Active | inactive |  | inactive
OCc1cc(-c2ccccc2)nn1CC(O)c1ccccc1 (stereo unspecified) |  |  |  | inactive | 
COc1ccc(-c2cc(CO)n(CC(O)c3ccc(OC)cc3)n2)cc1 (stereo unspecified) |  |  |  | inactive | 
